PubChem BioAssay
The source made the active and inactive calls.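 The calls were made as follows, unless noted: active = compounds giving at least 50% inhibition in the cell-based MKP-3 phosphatase rescue imaging test; inactive = the rest.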

Columns and labels:
[1] = inhibitors of TNFa-induced NFkB p65 translocation, primary screen, imaging, HUVEC, MLSMR starter and 10KST1 sets (AID 438;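 active = inhibition above 20% together with a positive visual image hit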;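 also: compound added about 3h40 before a 20 min TNFalpha stimulation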;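 as to inhibition: signal is the nuclear over cytoplasmic p65 intensity ratio per well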); settings: HUVEC TNFa-induced p65 nuclear translocation; cell count: measured here: nuclei count (cytotoxicity indicator), at 2.08 µM; inhibition: at 2 µM, stronger effect = higher value, 0% TNFa-plus-vehicle, 100% no-TNFa wells
[2] = endothelial E-selectin expression blockers – imaging, HUVEC, immunofluorescence, MLSMR starter and 10KST1 sets, primary screen (AID 487;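 active = visually confirmed hit in the image check and inhibition above 20%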;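 as to inhibition: signal is fraction of cell area covered by stained E-selectin grains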;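 as to nuclei count: 100% = median nuclei count of all wells on the same plate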); settings: HUVEC TNFalpha-induced E-selectin immunofluorescence imaging, at 2 µM; inhibition: stronger effect = higher value; nuclei count: measured here: cell number, toxicity
[3] = Primary imaging screen for DUSP6 inhibitors that restore phospho-Erk in transfected HeLa cells, chemical complementation (AID 609); settings: HeLa MKP-3 transfected, phospho-Erk imaging KS statistic, at 10 µM, cells stimulated with TPA for 15 min;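 as to inhibition: phospho-Erk level distribution per well compared with pooled transfected vehicle control wells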
[4] = target: Dual specificity protein phosphatase 6 (Homo sapiens) (UniProt Q16828); test: as above; settings: HeLa MKP-3 transfected, phospho-Erk imaging KS statistic; at 10 µM; stronger effect = higher value; cells stimulated with TPA for 15 min
Dual specificity protein phosphatase 6 (Homo sapiens), sequence (Q16828 whole entry, looked up): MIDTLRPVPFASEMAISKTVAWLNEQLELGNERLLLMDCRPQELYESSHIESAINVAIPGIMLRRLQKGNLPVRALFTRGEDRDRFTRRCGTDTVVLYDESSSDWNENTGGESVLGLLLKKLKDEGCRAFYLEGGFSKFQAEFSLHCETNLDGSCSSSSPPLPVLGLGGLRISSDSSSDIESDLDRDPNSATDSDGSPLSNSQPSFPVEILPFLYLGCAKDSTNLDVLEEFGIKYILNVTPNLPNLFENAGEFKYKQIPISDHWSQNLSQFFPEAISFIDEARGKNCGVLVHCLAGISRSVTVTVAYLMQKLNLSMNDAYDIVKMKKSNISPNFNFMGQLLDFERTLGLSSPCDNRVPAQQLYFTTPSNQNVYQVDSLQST

[5] = target: Voltage-gated potassium channel subunit beta-2 (Rattus norvegicus) (UniProt P62483); test: inhibitors of rat Kvbeta2 reductase activity – biochemical, NADPH fluorescence, primary screen (AID 622;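 active = fluorescence slope higher than the sample average by over 3 SD, cut at about -0.22 in these data, passing the limit was not always enough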;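 also: slope of raw intensity against log time taken from 70 to 1610 s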); settings: recombinant KvBeta, 4-cyanobenzaldehyde reduction, at 10 µM, stronger effect = higher value
Voltage-gated potassium channel subunit beta-2 (Rattus norvegicus), sequence (P62483 whole entry, looked up): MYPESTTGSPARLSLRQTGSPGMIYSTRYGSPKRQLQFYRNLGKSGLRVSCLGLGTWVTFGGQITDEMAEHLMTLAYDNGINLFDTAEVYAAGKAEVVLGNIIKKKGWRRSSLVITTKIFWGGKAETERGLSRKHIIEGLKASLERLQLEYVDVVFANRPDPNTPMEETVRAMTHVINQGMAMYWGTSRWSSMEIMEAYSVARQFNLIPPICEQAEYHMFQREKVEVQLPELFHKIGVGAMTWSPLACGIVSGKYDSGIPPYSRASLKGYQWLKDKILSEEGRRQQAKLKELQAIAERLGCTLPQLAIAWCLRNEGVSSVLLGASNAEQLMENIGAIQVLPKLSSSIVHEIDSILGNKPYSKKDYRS

[6] = target: Voltage-gated potassium channel subunit beta-2 (Rattus norvegicus) (UniProt P62483); test: enhancers of rat Kvbeta2 NADPH turnover – biochemical, NADPH fluorescence, primary screen (AID 623;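 active = NADPH fluorescence slope more negative than the mean of all samples by about 3 SD, 99.7% confidence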;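 also: fluorescence intensity change per second fitted from 20 to 320 s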); settings: Recombinant KvBeta, NADPH fluorescence decrease slope, 10 min; at 10 µM; stronger effect = lower value
[7] = target: Alpha-2C adrenergic receptor (Homo sapiens) (UniProt P18825); test: compounds altering alpha2C-coupled GIRK flux – cell-based, HEK293 alpha2C/GIRK1/2, thallium flux, primary screen (AID 624;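 active = fluorescence slope after compound addition differing from the mean of all screened samples at 99.7% confidence, in either direction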;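 also: slope of fluorescence ratio to pre-addition baseline per second over 15 to 24 s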); settings: thallium flux BTC fluorescence, at 10 µM, actives lie on both sides
Alpha-2C adrenergic receptor (Homo sapiens), sequence (P18825 whole entry, looked up): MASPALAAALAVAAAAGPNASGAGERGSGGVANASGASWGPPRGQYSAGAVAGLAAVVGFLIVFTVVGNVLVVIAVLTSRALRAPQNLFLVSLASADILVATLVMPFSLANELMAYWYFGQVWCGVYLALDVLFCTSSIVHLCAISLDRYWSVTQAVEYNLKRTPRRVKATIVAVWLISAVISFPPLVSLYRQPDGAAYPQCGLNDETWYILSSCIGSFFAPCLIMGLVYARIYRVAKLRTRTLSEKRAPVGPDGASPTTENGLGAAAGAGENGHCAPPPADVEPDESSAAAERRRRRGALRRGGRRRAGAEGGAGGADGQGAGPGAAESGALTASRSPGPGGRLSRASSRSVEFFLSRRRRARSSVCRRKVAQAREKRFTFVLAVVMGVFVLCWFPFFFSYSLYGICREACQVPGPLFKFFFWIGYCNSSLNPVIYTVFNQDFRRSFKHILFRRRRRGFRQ

[8] = loss of swimming-algae plug formation – whole organism, Chlamydomonas reinhardtii, WT vs cilia-less mutant, absorbance, 96-well, primary screen (AID 463189;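 active = inhibition at or above 50% relative to wild type and mutant plate controls; inactive = inhibition below 50%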;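 also: 0% = wild type cc124 cells in DMSO and 100% = ciliumless bld1 mutant cells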); settings: Chlamydomonas reinhardtii gravitaxis, OD600 absorbance, 2 days; at 10 µM; stronger effect = higher value
[9] = inhibitors of larval lipid processing in zebrafish, primary screen, whole organism, PED6 fluorescence, gall bladder and intestine (AID 686;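 active = a full or partial loss of lipid-probe fluorescence in the fish gall bladder, intestine or both, judged by eye; inactive = no fluorescence loss, or compound toxic to the fish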;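 also: larvae 5 to 7 days old with five fish per well; signal comes from phospholipase A2 cleavage of quenched PED6 carried via bile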); settings: Zebrafish larvae PED6 lipid processing, fluorescence scoring; screened at 20 µM (by protocol)
How it was run: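 Incubation: overnight exposure of larvae to compound plus PED6 / Test system: live zebrafish larvae aged 5-7 days, whole organism / Amount: 5 larvae per well / Read-out basis: visual per-well fluorescence inhibition score / Signal: visual fluorescence microscopy scoring of gall bladder, gut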

[10] = measured here: cell density z-score
[11] = measured here: nuclear c-Myc green intensity z-score
[12] = measured here: nuclear pErk red intensity z-score, stronger effect = higher value

| Compound | cell count [1] | inhibition [1] | inhibition [2] | nuclei count [2] [%] | z-score [3, 10] | z-score [3, 11] | z-score [3, 12] | inhibition [4] | fluorescence slope [5] | NADPH fluorescence slope [6] | slope [7] | inhibition [8] | outcome [9] |
| --- | --- | --- | --- | --- | --- | --- | --- | --- | --- | --- | --- | --- | --- |
| Cc1c(C)c2cc(Cl)c(O)c(CN3CCN(C)CC3)c2oc1=O | 394 | -6.5% (inactive) | -104% (inactive) | 179 | -0.305 | -0.256 | 0.789 | -10.5% (inactive) | -0.121 (inactive) | 3.5e-05 (inactive) | 0.00398 (inactive) | 14% (inactive) | – |
| CCCSc1nc(C)c(CC(=O)O)c(=O)[nH]1 | 381 | -7.9% (inactive) | -71.2% (inactive) | 190 | -2.53 | 0.0307 | -0.67 | 1.75% (inactive) | -0.45 (inactive) | -0.00012 (inactive) | 0.00515 (inactive) | 21.4% (inactive) | – |
| CCCc1cc(=O)oc2c(CN3CCCC3)c(O)c(Cl)cc12 | 371 | -2.3% (inactive) | -95.9% (inactive) | 144 | 0.942 | -0.732 | 0.231 | 22.8% (inactive) | -0.172 (inactive) | -2.5e-06 (inactive) | 0.00449 (inactive) | -0.278% (inactive) | – |
| COc1cccc(-c2nc(NC(C)(C)C)c3ccccc3n2)c1O | 394 | 0% (inactive) | -39.6% (inactive) | 141 | 0.222 | 0.227 | 0.927 | -1.75% (inactive) | -0.422 (inactive) | -0.000132 (inactive) | 0.00293 (inactive) | 34.2% (inactive) | – |
| Cc1ccccc1N1C(=O)C2ON(c3ccccc3)C(c3ccncc3)C2C1=O (stereo not given) | 337 | -2.8% (inactive) | -88.7% (inactive) | 156 | -1.56 | -0.511 | 0.414 | -12.3% (inactive) | -0.445 (inactive) | -0.000127 (inactive) | 0.00538 (inactive) | -10.6% (inactive) | – |
| C=C1C2(C(=O)Nc3nccs3)CCC(C2)C1(C)C (stereo not given) | 357 | -0.5% (inactive) | -34.7% (inactive) | 138 | -1.77 | 1.86 | 0.223 | -3.5% (inactive) | -0.4 (inactive) | -0.000131 (inactive) | 0.00676 (inactive) | 0.99% (inactive) | – |
| COc1cc(C2C(C(=O)c3cccs3)=C(O)C(=O)N2c2cc(C)on2)ccc1O (stereo not given) | 340 | 4.6% (inactive) | -93.3% (inactive) | 155 | 0.402 | -0.247 | -0.385 | -10.5% (inactive) | -0.43 (inactive) | -0.000162 (inactive) | 0.00517 (inactive) | -10.7% (inactive) | – |
| COc1ccc(N/C=C(\C#N)c2nc3ccccc3n2C)c(OC)c1 | 367 | -0.5% (inactive) | -18% (inactive) | 138 | -0.0541 | -0.725 | 2.53 | 1.75% (inactive) | -0.426 (inactive) | -0.000158 (inactive) | 0.00463 (inactive) | 1.37% (inactive) | – |
| Cc1ccc(N2C(=O)C3ON(c4ccccc4)C(c4ccncc4)C3C2=O)cc1 (stereo not given) | 381 | 1.9% (inactive) | -70.5% (inactive) | 142 | -0.368 | -0.198 | 0.0354 | -8.76% (inactive) | -0.416 (inactive) | -0.000456 (active) | 0.0052 (inactive) | 12.5% (inactive) | – |
| Cc1ccc2cc(CN(C(=O)c3ccco3)c3ccccc3C)c(=O)[nH]c2c1 | 334 | 8.3% (inactive) | -73.2% (inactive) | 116 | 1.77 | -1.81 | -0.15 | 17.5% (inactive) | -0.477 (inactive) | 1.8e-05 (inactive) | 0.00844 (inactive) | 32.2% (inactive) | – |
| O=C(O)CCCCCN1C(=O)CCC1=O | 376 | -5.6% (inactive) | -216% (inactive) | 154 | -0.0667 | -0.815 | 0.641 | 5.26% (inactive) | -0.456 (inactive) | -0.000125 (inactive) | 0.0074 (inactive) | 7.42% (inactive) | – |
| Cc1cc(-c2cc(-c3ccc(Cl)cc3)nc(N)c2C#N)co1 | 560 | -6.2% (inactive) | 62.4% (inactive) | 173 | 0.0299 | -0.21 | -0.449 | 7.01% (inactive) | -0.294 (inactive) | 4.6e-06 (inactive) | 0.00537 (inactive) | 5.58% (inactive) | inactive |
| C=CCOc1nc2c(c(=O)n(C)c(=O)n2C)n1Cc1ccccc1Cl | 617 | 0.6% (inactive) | 39.7% (inactive) | 155 | -1.51 | -0.0292 | 0.274 | 16.8% (inactive) | -0.515 (inactive) | -0.000108 (inactive) | 0.0054 (inactive) | 1.08% (inactive) | inactive |
| COc1cccc(/C(O)=C2/C(=O)C(=O)N(CCN(C)C)C2c2ccc(Br)cc2)c1 (stereo not given) | 321 | 18.1% (inactive) | 14.2% (inactive) | 102 | 0.101 | 1.46 | -0.618 | -12.3% (inactive) | -0.456 (inactive) | 7.9e-06 (inactive) | 0.00697 (inactive) | 28.7% (inactive) | – |
